Results reported in ChEMBL document CHEMBL1124344, “5-Piperazinylalkyl-2(3H)-oxazolones with neuroleptic activity” (J Med Chem, 1989).

Legend:
Mus musculus [1] = experiment: Antagonistic activity against amphetamine-induced hypermotility, after 5 hour of peroral administration in mouse; assay type: functional; settings: po
Outline: (§1)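 Male mice in groups of five, fasted overnight, given oral drug in arabic gum suspension (10 mL/kg) 1 or 5 h ahead. Amphetamine 4 mg/kg ip given 30 min after drug. Ten minutes later locomotion is recorded for 15 min in a photocell actophotometer. ED50 is 50% reduction versus control hypermotility, by probit analysis. Parenthetical entries give the maximal dose and percent activity.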

Mus musculus [2] = experiment: Activity of inclined screen in mouse, after 1 hour of peroral administration in mouse; assay type: functional; settings: po
Outline: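 Male mice dosed orally (arabic gum suspension, 10 mL/kg, fasted overnight) 1 or 5 h before testing. Placed for 1 h on a wire screen bent at 60° to the horizontal. Ataxic or miorelaxed mice slide off. ED50 is the dose at which 50% of mice fall, by probit analysis. Ten animals per dose, with vehicle controls.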

Mus musculus [3] = experiment: Antagonistic activity against amphetamine-induced hypermotility, after 1 hour of peroral administration in mouse; assay type: functional; settings: po; outline: as §1
Rattus norvegicus [4] = experiment: Inhibition against conditioned avoidance response, after 1 hour of peroral administration in rats; assay type: functional; settings: po
Outline: (§2)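 Male rats were trained in a shuttle box to avoid grid-floor shock by crossing compartments during a warning period. Dosing was oral as a gum arabic suspension at 10 mL/kg after an overnight fast. Percent inhibition was computed against a pretraining test. ED50 is the dose giving 50% inhibition.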

Rattus norvegicus [5] = experiment: Antagonistic activity against amphetamine-induced stereotypy, after 1 hour of peroral administration in rats; assay type: functional; settings: po
Outline: (§3)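 Male rats dosed orally (arabic gum suspension, 10 mL/kg, fasted overnight) 1 or 5 h beforehand. Amphetamine 7.5 mg/kg iv, with stereotyped movements scored as present or absent 1 h later. ED50 is the dose inhibiting stereotypy in 50% of rats, by probit analysis. Parenthetical entries give the maximal dose and percent activity.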

Mus musculus [6] = experiment: Inhibition against apomorphine-induced climbing, after 1 hour of peroral administration in mouse; assay type: functional; settings: po
Outline: (§4)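 Mice were dosed orally (gum arabic suspension, 10 mL/kg, fasted), then given apomorphine 1 mg/kg sc and placed in cylindrical cages with vertical metal bars. Climbing was scored 0 for four paws on the floor, 1 for forefeet on the wall, 2 for four paws on the wall. ED50 is the dose halving the control score.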

Rattus norvegicus [7] = experiment: Antagonistic activity against apomorphine-induced stereotypy, after 5 hour of peroral administration in rats; assay type: functional; settings: po
Outline: (§5)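 Male rats fasted overnight and given oral doses in arabic gum suspension (10 mL/kg) 1 h, or 1 and 5 h, before challenge. Apomorphine 3 mg/kg iv, with stereotypy observed 20 min later. ED50 is the dose inhibiting stereotypy in 50% of rats, per Janssen's method. Parenthetical entries give the maximal dose and percent activity.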

Mus musculus [8] = experiment: Contractile activity in skeletal muscles, after 1 hour of peroral administration in mouse; assay type: functional; settings: Muscle tissue, po
Outline: (§6)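 Male mice were placed for 1 h on a 60° inclined wire screen just after dosing and 4 h later. In a second test, trained mice hung by the forepaws from a horizontal 1.8 mm wire 15 cm up; normal mice touch it with a hind paw within 2 s and stay ≥1 min. ED50 is the dose making 50% fall. Dosing was oral in gum arabic suspension at 10 mL/kg after an overnight fast.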

Rattus norvegicus [9] = experiment: Antagonistic activity against amphetamine-induced stereotypy, after 5 hour of peroral administration in rats; assay type: functional; settings: po; outline: as §3
Mus musculus [10] = experiment: Contractile activity in skeletal muscles, after 5 hour of peroral administration in mouse; assay type: functional; settings: Muscle tissue, po; outline: as §6
Mus musculus [11] = experiment: Potentiation against pentobarbital-induced sleeping, after 5 hour of peroral administration in mouse; assay type: functional; settings: po
Outline: (§7)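 Female mice fasted overnight, dosed orally 1 or 5 h beforehand as arabic gum suspension, 10 mL/kg, with vehicle controls. Subhypnotic pentobarbital 10 mg/kg iv; 3 min later placed on back, effect scored as complete loss of righting reflex for at least 15 s. ED50 = dose producing this in 50% of mice, probit analysis.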

Rattus norvegicus [12] = organism: Rattus norvegicus; experiment: Body weight gain, after 2 hour period of conditioned feeding in rats; assay type: functional
Outline: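 Female rats (250–280 g) were kept singly on a 22-h food deprivation schedule, with pellets 10–12 a.m. and water always available. After 30–40 days of training they were dosed 1 h before the 2-h feeding and weighed before and after it. Weight gain was expressed as a percentage of the two preceding control days. ED50 is the dose giving 50% reduction.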

Rattus norvegicus [13] = experiment: Activity to evoke catalepsy, after 1 hour of peroral administration in rats; assay type: functional; settings: po
Outline: (§8)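 Rats fasted overnight and given oral doses in arabic gum suspension (10 mL/kg), 1 h before screening or 1 and 5 h before profile testing. Forelegs placed on a horizontal bar 7 cm high, three times at 5-min intervals. Immobility of at least 15 s counts as catalepsy. ED50 is the dose giving catalepsy in 50% of rats, by probit analysis. Parenthetical entries give the maximal dose and percent activity.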

Rattus norvegicus [14] = experiment: Antagonistic activity against apomorphine-induced stereotypy, after 1 hour of peroral administration in rats; assay type: functional; settings: po; outline: as §5
Mus musculus [15] = experiment: Inhibition against apomorphine-induced turning, after 1 hr of peroral administration in mouse; assay type: functional; settings: po
Outline: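 Mice were lesioned unilaterally with intranigrostriatal 6-hydroxydopamine (20 µg). At 7 days, strong contraversive turners 15 min after apomorphine 2 mg/kg ip were selected. A week later they were dosed orally and rechallenged. Fewer than six full rotations in 2 min counted as protection. ED50 is the dose protecting 50%.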

Mus musculus [16] = experiment: Potentiation against pentobarbital-induced sleeping, after 1 hour of peroral administration in mouse; assay type: functional; settings: po; outline: as §7
Rattus norvegicus [17] = experiment: Inhibition against conditioned avoidance response, after 5 hour of peroral administration in rats; assay type: functional; settings: po; outline: as §2
Mus musculus [18] = experiment: Inhibition against apomorphine-induced climbing, after 5 hour of peroral administration in mouse; assay type: functional; settings: po; outline: as §4
Canis familiaris = experiment: Antagonistic activity against apomorphine-induced emesis, after 5 hour of peroral administration in dogs; assay type: functional; settings: Canis lupus familiaris, po
Outline: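 Male and female dogs pretreated orally, then challenged with apomorphine 0.3 mg/kg sc. Complete protection from vomiting for 30 min after apomorphine is the criterion. ED50 is the dose protecting 50% of dogs, per Janssen's method.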

Rattus norvegicus [19] = experiment: Activity to evoke catalepsy, after 5 hour of peroral administration in rats; assay type: functional; settings: po; outline: as §8
Mus musculus [20] = experiment: Inhibition of spontaneous motor activity in mouse, by administering perorally; assay type: functional; settings: po
Outline: (§9)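 Mice fasted overnight, then dosed orally with compound (weighed as base) suspended in arabic gum, 10 mL/kg, with vehicle controls; 1 h pretreatment for screening tests, 1 or 5 h for others. Groups of five; locomotor activity counted 10 min in photocell activity cage, at least two groups per dose. ED50 = dose giving 50% inhibition versus controls, by probit analysis.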

Mus musculus [21] = experiment: Antagonistic activity against amphetamine-induced Hypermobility in mouse by administering perorally; assay type: functional; settings: po; outline: as §1
Mus musculus [22] = experiment: Suppression of aggressive behavior, after 1 hour of peroral administration in mouse; assay type: functional; settings: po
Outline: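 Male mice made aggressive by isolation in individual black cages for about 1 month plus weekly testosterone cyclopentylpropionate 250 mg/kg sc; pairs preselected for attack on a nonisolated male within 15 min. Oral dosing (arabic gum, 10 mL/kg) 1 or 5 h before test, overnight fast. ED50 = dose suppressing aggression in 50% of animals, probit analysis.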

[23] = Lethal dose in mice (LD50) following i.p. dosing; assay type: toxicity, organism-based; settings: mouse, in vivo, ip
Outline: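 Acute toxicity tested in mice by the intraperitoneal route. LD50 is the dose killing 50% of treated mice, computed by Finney probit analysis; values are approximate.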

Mus musculus [24] = experiment: Inhibition of spontaneous motor activity, after 1 hour of peroral administration in mouse; assay type: functional; settings: po; outline: as §9

| Structure (SMILES) | ED50 (Mus musculus [1]) | ED50 (Mus musculus [2]) | ED50 (Mus musculus [3]) | ED50 (Rattus norvegicus [4]) | ED50 (Rattus norvegicus [5]) | ED50 (Mus musculus [6]) | ED50 (Rattus norvegicus [7]) | ED50 (Mus musculus [8]) | ED50 (Rattus norvegicus [9]) | ED50 (Mus musculus [10]) | ED50 (Mus musculus [11]) | ED50 (Rattus norvegicus [12]) | ED50 (Rattus norvegicus [13]) | ED50 (Rattus norvegicus [14]) | ED50 (Mus musculus [15]) | ED50 (Mus musculus [16]) | ED50 (Rattus norvegicus [17]) | ED50 (Mus musculus [18]) | ED50 (Canis familiaris) | ED50 (Rattus norvegicus [19]) | other results |
| --- | --- | --- | --- | --- | --- | --- | --- | --- | --- | --- | --- | --- | --- | --- | --- | --- | --- | --- | --- | --- | --- |
| CN(C)CCCN1c2ccccc2Sc2ccc(Cl)cc21 [CHLORPROMAZINE] | 2.4 mg/kg | 5.4 mg/kg | 4.1 mg/kg | 6.8 mg/kg | 19.4 mg/kg | 2 mg/kg | 41.6 mg/kg | 36.5 mg/kg | 13.6 mg/kg | 10.3 mg/kg | 3.3 mg/kg | 6 mg/kg | 10.3 mg/kg | 28.9 mg/kg | 4.4 mg/kg | 3.2 mg/kg | 10.3 mg/kg | 2.2 mg/kg | – | – | – |
| COc1ccccc1N1CCN(CCCC(=O)c2ccc(F)cc2)CC1 [FLUANISONE] | 18 mg/kg | 49 mg/kg | 16.4 mg/kg | 25 mg/kg | 17.8 mg/kg | 5 mg/kg | – | 20 mg/kg | 50 mg/kg | 50 mg/kg | – | – | 18 mg/kg | 63.2 mg/kg | 14.7 mg/kg | 20.7 mg/kg | 50 mg/kg | 15 mg/kg | 8.6 mg/kg | 13.9 mg/kg | ED50 (Mus musculus [20]): 7.7 mg/kg; ED50 (Mus musculus [21]): 16.4 mg/kg; ED50 (Mus musculus [22]): 6.1 mg/kg; LD50 [23]: 180 mg/kg |
| O=C(CCCN1CCC(O)(c2ccc(Cl)cc2)CC1)c1ccc(F)cc1 [HALOPERIDOL] | 0.28 mg/kg | 6.8 mg/kg | 0.12 mg/kg | 0.23 mg/kg | 0.27 mg/kg | 0.12 mg/kg | 1.8 mg/kg | – | 0.39 mg/kg | 15 mg/kg | 3.1 mg/kg | 0.3 mg/kg | 15.4 mg/kg | 1.1 mg/kg | 0.32 mg/kg | 7 mg/kg | 0.32 mg/kg | 0.045 mg/kg | – | – | ED50 (Mus musculus [24]): 0.16 mg/kg |
| O=c1[nH]c(-c2ccc(F)cc2)c(CCN2CCN(c3cc(Cl)cc(Cl)c3)CC2)o1 [LODIPERONE] | 1.9 mg/kg | – | 1.5 mg/kg | – | 13.5 mg/kg | 0.37 mg/kg | 106 mg/kg | 200 mg/kg | 4.2 mg/kg | 200 mg/kg | – | 2.2 mg/kg | – | – | 0.84 mg/kg | – | 6.4 mg/kg | 0.21 mg/kg | 2.5 mg/kg | 24.3 mg/kg | ED50 (Mus musculus [24]): 2.7 mg/kg; ED50 (Mus musculus [20]): 2.7 mg/kg; ED50 (Mus musculus [21]): 1.5 mg/kg; ED50 (Mus musculus [22]): 23.8 mg/kg; LD50 [23]: > 2000 mg/kg |
| COc1ccccc1N1CCN(CCc2oc(=O)[nH]c2-c2ccc(F)cc2)CC1 [ZOLOPERONE] | 15 mg/kg | 91 mg/kg | 4 mg/kg | 3.5 mg/kg | 5.3 mg/kg | 0.42 mg/kg | 60.7 mg/kg | – | 12.4 mg/kg | 62.5 mg/kg | 37.3 mg/kg | 7.1 mg/kg | 55.6 mg/kg | 10.4 mg/kg | 15.9 mg/kg | 41.1 mg/kg | 11.6 mg/kg | 4 mg/kg | 1.5 mg/kg | 21.5 mg/kg | ED50 (Mus musculus [24]): 4.6 mg/kg; ED50 (Mus musculus [20]): 4.6 mg/kg; ED50 (Mus musculus [21]): 4 mg/kg; ED50 (Mus musculus [22]): 4.7 mg/kg; LD50 [23]: > 2000 mg/kg |
